Results as given in ChEMBL document CHEMBL1126073, “Synthesis of carbon-11 labeled iodinated cocaine derivatives and their distribution in baboon brain measured using positron emission tomography” (J Med Chem, 1992).

Experiments:
[1] = (§1) Baboon plasma free fraction.; type: ADME, cell-free; details: cercopithecidae, read-out: Free fraction
Method in brief: (§2)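 Free fraction by ultrafiltration: 11C-labelled compound added to 0.18 mL baboon plasma plus 0.02 mL 100 mM sodium phosphate pH 7.4 with 1 μg physostigmine (esterase block). Incubated 15 min at room temperature, vortexed every 5 min, centrifugal filter spun 5 min. Value = 11C concentration in ultrafiltrate / concentration in incubation mixture.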

[2] = Percentage of tracer or metabolite (CO2) in baboon plasma at 10 min after injection of the compound; type: ADME, cell-free; details: cercopithecidae
Method in brief: (§3)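 Arterial baboon plasma taken 1, 5, 10 and 30 min after injection of 11C tracer. 0.2 mL plasma in 1 mL acetonitrile, sonicated, centrifuged. Supernatant run on silica HPLC with acetonitrile/0.004 M (NH4)2HPO4 70/30 plus unlabelled carrier. Unchanged tracer, EME and void-volume acidic 11C measured as fractions of total. [11C]CO2 measured separately by volatilization assay. Mean of two experiments.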

[3] = Percentage of tracer or metabolite (CO2) in baboon plasma at 30 min after injection of the compound; type: ADME, cell-free; details: cercopithecidae, 0.5 h; method in brief: as §3
[4] = Percentage of tracer or metabolite (CO2) in baboon plasma at 5 min after injection of the compound; type: ADME, cell-free; details: cercopithecidae; method in brief: as §3
[5] = Percentage of tracer or metabolite(EME) in baboon plasma at 10 min after injection of the compound; type: ADME, cell-free; details: cercopithecidae; method in brief: as §3
[6] = Percentage of tracer or metabolite(EME) in baboon plasma at 1 min after injection of the compound; type: ADME, cell-free; details: cercopithecidae; method in brief: as §3
[7] = Percentage of tracer or metabolite(EME) in baboon plasma at 30 min after injection of the compound; type: ADME, cell-free; details: cercopithecidae, 0.5 h; method in brief: as §3
[8] = Percentage of tracer or metabolite(EME) in baboon plasma at 5 min after injection of the compound; type: ADME, cell-free; details: cercopithecidae; method in brief: as §3
[9] = Percentage of tracer or metabolite (acid metabolites) in baboon plasma at 10 min after injection of the compound; type: ADME, cell-free; details: cercopithecidae; method in brief: as §3
[10] = Percentage of tracer or metabolite (acid metabolites) in baboon plasma at 1 min after injection of the compound; type: ADME, cell-free; details: cercopithecidae; method in brief: as §3
[11] = Percentage of tracer or metabolite (acid metabolites) in baboon plasma at 30 min after injection of the compound; type: ADME, cell-free; details: cercopithecidae, 0.5 h; method in brief: as §3
[12] = Percentage of tracer or metabolite (acid metabolites) in baboon plasma at 5 min after injection of the compound; type: ADME, cell-free; details: cercopithecidae; method in brief: as §3
[13] = Percentage of tracer or metabolite (unchanged) in baboon plasma at 10 min after injection of the compound; type: ADME, cell-free; details: cercopithecidae; method in brief: as §3
[14] = Percentage of tracer or metabolite (unchanged) in baboon plasma at 1 min after injection of the compound; type: ADME, cell-free; details: cercopithecidae; method in brief: as §3
[15] = Percentage of tracer or metabolite (unchanged) in baboon plasma at 30 min after injection of the compound; type: ADME, cell-free; details: cercopithecidae, 0.5 h; method in brief: as §3
[16] = Percentage of tracer or metabolite (unchanged) in baboon plasma at 5 min after injection of the compound; type: ADME, cell-free; details: cercopithecidae; method in brief: as §3
[17] = Clearance from plasma(with matabolite-corrected plasma radioactivity-time integral) at 30 min after administration.; type: ADME, cell-free; details: cercopithecidae, 0.5 h
Method in brief: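 Anaesthetised baboons given 4.7–8.4 mCi 11C tracer. Automated arterial sampling for the first 2 min, then manual sampling. Plasma total radioactivity corrected for metabolites using two-component exponential fits to the metabolite fractions. Time-radioactivity integral to 30 min by cubic spline integration.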

Monkey [18] = assay: Peak striatal uptake in baboon expressed as percentage of injected dose per mL of tissue.; type: functional, Cercopithecidae, Striatum
Method in brief: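 Adult female baboons (n = 7, 14.2–18.5 kg), ketamine 10 mg/kg i.m. induction, then oxygen/nitrous oxide/isoflurane anaesthesia. 4.7–8.4 mCi of N-11C-methyl tracer injected intravenously per PET scan. Regional time-activity curves; peak striatal radioactivity expressed as percent of injected dose per mL of tissue.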

[19] = Percentage of tracer or metabolite (CO2) in baboon plasma at 1 min after injection of the compound; type: ADME; details: cercopithecidae; method in brief: as §3
[20] = Percentage unmetabolized in baboon plasma at 30 min after administration.; type: functional, Cercopithecidae; method in brief: as §3
[21] = target: Sodium-dependent dopamine transporter (Rattus norvegicus, UniProt P23977); assay: Concentration inhibiting [3H]cocaine binding site to rat striatal membranes.
Method in brief: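 Rat striatal membranes prepared in ice-cold 320 mM sucrose with 10 mM NaH2PO4, pH 7.45 (1000g 3 min, then 30000g 30 min pellet). About 0.25 mg protein incubated at room temperature for 20 min with 2 nM [3H]cocaine, inhibitors 6 nM to 20 μM. Filtration through polyethylenimine-soaked glass-fibre filters, ice-cold wash, liquid scintillation counting.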

Monkey [22] = assay: as §1; type: functional, organism-based; details: Cercopithecidae; method in brief: as §2

Sodium-dependent dopamine transporter, sequence (P23977 whole entry): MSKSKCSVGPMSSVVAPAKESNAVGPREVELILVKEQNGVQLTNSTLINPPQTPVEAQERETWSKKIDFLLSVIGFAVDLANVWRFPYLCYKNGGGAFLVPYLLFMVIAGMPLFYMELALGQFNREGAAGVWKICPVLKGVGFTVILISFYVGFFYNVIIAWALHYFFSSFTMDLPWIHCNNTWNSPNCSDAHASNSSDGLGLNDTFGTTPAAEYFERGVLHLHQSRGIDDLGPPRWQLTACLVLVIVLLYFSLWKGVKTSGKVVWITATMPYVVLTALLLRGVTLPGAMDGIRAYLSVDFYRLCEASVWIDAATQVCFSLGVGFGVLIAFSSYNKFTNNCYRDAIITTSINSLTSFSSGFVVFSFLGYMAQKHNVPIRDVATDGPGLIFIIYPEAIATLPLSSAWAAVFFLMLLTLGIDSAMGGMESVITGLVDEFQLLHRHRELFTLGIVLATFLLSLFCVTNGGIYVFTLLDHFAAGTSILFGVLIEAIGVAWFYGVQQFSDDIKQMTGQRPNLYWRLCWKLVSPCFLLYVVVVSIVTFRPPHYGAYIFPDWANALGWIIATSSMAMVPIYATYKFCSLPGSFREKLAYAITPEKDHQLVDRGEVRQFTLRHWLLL

Compound | fraction unbound [1] | Tracer [2] [%] | Tracer [3] [%] | Tracer [4] [%] | Tracer [5] [%] | Tracer [6] [%] | Tracer [7] [%] | Tracer [8] [%] | Tracer [9] [%] | Tracer [10] [%] | Tracer [11] [%] | Tracer [12] [%] | Tracer [13] [%] | Tracer [14] [%] | Tracer [15] [%] | Tracer [16] [%] | Plasma integral [17] [uCi min ml-1] | Peak striatal uptake (Monkey [18]) | Tracer [19] [%] | Unmetabolized [20] [%] | further results
COC(=O)C1C2CCC(C[C@@H]1OC(=O)c1ccc(I)cc1)N2C (stereo partly specified) | 0.06 | 21 | 32 | 7 | 2 | 1.5 | 2.6 | 2.5 | 45 | 0.5 | 71 | 17 | 48 | 90 | 22 | 60 | 1.8 | 0.04 | 1 | 22 | –
COC(=O)C1C2CCC(C[C@@H]1OC(=O)c1ccccc1I)N2C (stereo partly specified) | – | 21 | 29 | 15 | 0.2 | 0.3 | 0.2 | 0.2 | 52 | 0.02 | 69 | 15 | 48 | 97 | 33 | 79 | 6.1 | 0.01 | -7 | 33 | IC50 [21]: 0.35 µM; Fu (Monkey [22]): 0.003%
COC(=O)C1C2CCC(C[C@@H]1OC(=O)c1cccc(I)c1)N2C (stereo partly specified) | 0.016 | 33 | 43 | 17 | 1 | 0.7 | 4 | 3 | 35 | 0.4 | 51 | 18 | 60 | 95 | 36 | 77 | 2.8 | 0.03 | 3 | 36 | –
COC(=O)[C@H]1[C@@H](OC(=O)c2ccccc2)C[C@@H]2CC[C@H]1N2C [COCAINE] | 0.1 | 37 | 44 | 30 | 11 | 12 | 12 | 13 | 38 | 0.4 | 60 | 22 | 31 | 70 | 17 | 44 | 2.1 | 0.06 | 6 | 17 | –
